This note sets out measurements from ChEMBL document CHEMBL4819003, “Optimization of novel oxidative DIMs as Nur77 modulators of the Nur77-Bcl-2 apoptotic pathway” (Eur J Med Chem, 2021).

The source made the active and inactive calls. The rule behind the calls is not given here.

Broadly, the IC50 is the concentration at which inhibition is half-maximal.

In assay [1] the test system is HCT-116. The assay is described as follows: Induction of apoptosis in human HCT-116 cells assessed as PARP cleavage at 0.5 uM measured after 6 hrs by western blot assay. The format is functional, cell-based. The procedure, abridged:
(§1)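 Cells exposed to 0.5 µM for 6 h. Lysates resolved by SDS-PAGE and blotted to PVDF, blocked in 5% milk/TBST, probed with primary antibodies at 1:1000, ECL detection. Apoptosis scored as the densitometric ratio of cleaved PARP band to intact PARP band; mean ± SD, n = 3.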
(Immunoblotting shows a protein as a band on a membrane.)

The test system of assay [2] is MDA-MB-231. Description: Induction of apoptosis in human MDA-MB-231 cells assessed as PARP cleavage at 0.5 uM measured after 6 hrs by western blot assay. The format is functional, cell-based. The procedure, abridged:
as §1

In assay [3] the test system is HCT-116. The assay is described as follows: Cytotoxicity against human HCT-116 cells assessed as inhibition of cell growth measured after 24 hrs by MTT assay. The format is functional, cell-based. The method in brief: (§2)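 MTT viability assay, 24 h exposure to a concentration series, 10^4 cells/well. Cancer lines were in DMEM (BT549, MDA-MB-231) or RPMI-1640 (HCT116, SW620) with 10% FBS. MCF10A and NCM460 were in DMEM with 20% FBS and 10 ng/ml EGF. MTT at 5 mg/mL for 4 h at 37 °C, formazan dissolved in DMSO, A490. IC50 from curve fit; mean ± SD, at least 6 experiments.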
In general terms: Formazan colour is commonly taken as a measure of viable cells.

A further assay relates to MCF-10A. The assay is described as follows: Cytotoxicity against human MCF-10A cells assessed as inhibition of cell growth measured after 24 hrs by MTT assay. The format is cell-based. The method in brief:
as §2

The subject of a further assay is NCM460. The assay is described as follows: Cytotoxicity against human NCM460 cells assessed as inhibition of cell growth measured after 24 hrs by MTT assay. The class given is cell-based. The procedure, abridged: as §2
The subject of assay [4] is MDA-MB-231. The assay is described as follows: Cytotoxicity against human MDA-MB-231 cells assessed as inhibition of cell growth measured after 24 hrs by MTT assay. Particulars: MDA-MB-231, 24 h. The class given is functional, cell-based. The procedure, abridged:
as §2

Assay [5] relates to MEF. The assay is described as follows: Induction of apoptosis in mouse MEF cells lacking Nur77 assessed as PARP cleavage at 0.5 uM measured after 6 hrs by western blot assay. The format is functional, cell-based. The procedure, abridged: (§3)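 Wild-type, Nur77−/− or Bcl-2−/− mouse embryonic fibroblasts grown in DMEM with 10% FBS and treated with 0.5 µM for 6 h. PARP cleavage detected by western blot, primary antibodies at 1:1000, ECL.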

The test system of a further assay is BT-549. The assay is described as follows: Cytotoxicity against human BT-549 cells assessed as inhibition of cell growth measured after 24 hrs by MTT assay. The format is functional, cell-based. The note with it: BT-549, 24 h. The method in brief: as §2
For assay [6], the system named is MEF. Description: Induction of apoptosis in wild type mouse MEF cells assessed as PARP cleavage at 0.5 uM measured after 6 hrs by western blot assay. The class given is functional, cell-based. The procedure, abridged:
as §3

A further assay deals with SW-620. The assay is described as follows: Cytotoxicity against human SW-620 cells assessed as inhibition of cell growth measured after 24 hrs by MTT assay. The class given is functional, cell-based. The note with it: SW-620, 24 h. The procedure, abridged:
as §2

Assay [7] concerns MEF. Description: Induction of apoptosis in mouse MEF cells deficient in Bcl2 assessed as PARP cleavage at 0.5 uM measured after 6 hrs by Western blot assay. The format is functional, cell-based. The procedure, abridged: as §3
The test system of assay [8] is MDA-MB-231. The assay is described as follows: Induction of apoptosis in human MDA-MB-231 cells assessed as PARP cleavage at 0.5 uM measured after 6 hrs by western blot assay relative to Di(1H-indol-3-yl)(4-(trifluoromethyl)phenyl)methylium methanesulfonate. The format is functional. The procedure, abridged:
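MDA-MB-231 in DMEM with 10% FBS, 0.5 µM for 6 h, then PARP western blot with 1:1000 primary antibodies and ECL. Cleaved PARP/PARP band intensity ratio expressed relative to the reference methylium methanesulfonate, whose ratio was set to 1. Mean ± SD, n = 3.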

On to `Clc1ccccc1[C+](c1c[nH]c2ccccc12)c1c[nH]c2ccccc12`, for which the outcome with HCT-116 [1] and with MDA-MB-231 [2] was inactive.

Turning to `CC(C)(C)c1ccc([C+](c2c[nH]c3ccccc23)c2c[nH]c3ccccc23)cc1`, the result in the assay on HCT-116 [1] and in the assay on MDA-MB-231 [2] was inactive.

Take `Oc1cccc([C+](c2c[nH]c3ccccc23)c2c[nH]c3ccccc23)c1`: the outcome with HCT-116 [1] was Active. Moreover, the outcome with MDA-MB-231 [2] was inactive.

For the compound `Fc1cccc([C+](c2c[nH]c3ccccc23)c2c[nH]c3ccccc23)c1`, the result in the assay with HCT-116 [1] and in the assay with MDA-MB-231 [2] was Active.

For `FC(F)(F)c1ccc([C+](c2c[nH]c3ccccc23)c2c[nH]c3ccccc23)cc1`, the results for the IC50 in the assay with HCT-116 [3] (hct-116), in the assay on MCF-10A (mcf-10a) and in the assay on NCM460 (ncm460) were 260 nM, 3580 nM and 5130 nM, respectively.

As to `c1csc([C+](c2c[nH]c3ccccc23)c2c[nH]c3ccccc23)c1`, the outcome in the assay with HCT-116 [1] was Active. Also, the outcome with MDA-MB-231 [2] was inactive.

With `c1cncc([C+](c2c[nH]c3ccccc23)c2c[nH]c3ccccc23)c1`, the outcome with HCT-116 [1] was Active. For the same compound, in the assay on MDA-MB-231 [2], the result was inactive.

Take `Cc1ccc([C+](c2c[nH]c3ccccc23)c2c[nH]c3ccccc23)cc1`: the outcome in the assay on HCT-116 [1] and in the assay on MDA-MB-231 [2] was inactive.

As for `FC(F)(F)c1ccc([C+](c2c[nH]c3ccccc23)c2c[nH]c3ccccc23)cn1`, the IC50 is 230 nM in the assay with MDA-MB-231 [4]; 350 nM with HCT-116 [3] (Homo sapiens, HCT-116, 24 h); 50 nM in the assay with BT-549; 140 nM in the assay on SW-620; 2980 nM in the assay with MCF-10A (Homo sapiens, MCF-10A, 24 h); 8100 nM with NCM460 (Homo sapiens, NCM460, 24 h). The result in the assay on MEF [5] and in the assay on MEF [7] was inactive. For the same compound, the outcome in the assay on HCT-116 [1], with MEF [6] and in the assay with MDA-MB-231 [2] was Active.

In the case of `Clc1ccc([C+](c2c[nH]c3ccccc23)c2c[nH]c3ccccc23)cc1`, in the assay on HCT-116 [1], the result was Active. For the same compound, the result with MDA-MB-231 [2] was inactive.

`FC(F)(F)c1ccccc1[C+](c1c[nH]c2ccccc12)c1c[nH]c2ccccc12`: the result with HCT-116 [1] and with MDA-MB-231 [2] was inactive.

As to `c1ccc2c([C+](c3c[nH]c4ccccc34)c3csc4ccccc34)c[nH]c2c1`, the outcome in the assay on HCT-116 [1] was Active. Further, in the assay on MDA-MB-231 [2], the outcome was inactive.

`COc1cccc([C+](c2c[nH]c3ccccc23)c2c[nH]c3ccccc23)c1`: in the assay on HCT-116 [1], the result was Active. Moreover, in the assay with MDA-MB-231 [2], the result was inactive.

For `O=[N+]([O-])c1ccc([C+](c2c[nH]c3ccccc23)c2c[nH]c3ccccc23)cc1`, in the assay with HCT-116 [1], the outcome was Active. Further, the result in the assay with MDA-MB-231 [2] was inactive.

In the case of `c1ccc(-c2ccc([C+](c3c[nH]c4ccccc34)c3c[nH]c4ccccc34)cc2)cc1`, the outcome in the assay with HCT-116 [1] and in the assay on MDA-MB-231 [2] was Active.

For `FC(F)(F)c1ccc([C+](c2c[nH]c3ccccc23)c2c[nH]c3ccccc23)c(C(F)(F)F)c1`, the outcome with HCT-116 [1] and in the assay on MDA-MB-231 [2] was inactive.

As to `Clc1cccc([C+](c2c[nH]c3ccccc23)c2c[nH]c3ccccc23)c1`, in the assay on HCT-116 [1], the result was Active. For the same compound, the result in the assay with MDA-MB-231 [2] was inactive.

In the case of `FC(F)(F)c1cccc([C+](c2c[nH]c3ccccc23)c2c[nH]c3ccccc23)c1.[Cl-]`, the IC50 in the assay with MDA-MB-231 [4] amounted to 290 nM; in the assay on HCT-116 [3] (Homo sapiens, HCT-116, 24 h), 310 nM; in the assay with BT-549 it was 70 nM; in the assay with SW-620, 130 nM; in the assay on MCF-10A (Homo sapiens, MCF-10A, 24 h), 5030 nM; with NCM460 (Homo sapiens, NCM460, 24 h), 10000 nM. The result with HCT-116 [1] and with MDA-MB-231 [2] was Active. Moreover, the “fold change (FC)” value in the assay on MDA-MB-231 [8] is listed as 1.76.

Regarding `CCCn1cc([C+](c2ccc(C(F)(F)F)cc2)c2c[nH]c3ccccc23)c2ccccc21`, the IC50 was determined as 170 nM in the assay with MDA-MB-231 [4]; 350 nM with HCT-116 [3] (Homo sapiens, HCT-116, 24 h); 100 nM in the assay with BT-549; 160 nM in the assay on SW-620; 1310 nM in the assay on MCF-10A (Homo sapiens, MCF-10A, 24 h); 5090 nM in the assay on NCM460 (Homo sapiens, NCM460, 24 h). Also, the outcome with MEF [5] and with MEF [7] was inactive. Also, the outcome in the assay on HCT-116 [1], with MEF [6] and in the assay on MDA-MB-231 [2] was Active.

`CCCCn1cc([C+](c2ccc(C(F)(F)F)cc2)c2c[nH]c3ccccc23)c2ccccc21`: the outcome in the assay on HCT-116 [1] and in the assay on MDA-MB-231 [2] was Active.

In the case of `Cn1cc([C+](c2ccc(C(F)(F)F)cc2)c2cn(C)c3ccccc23)c2ccccc21`, in the assay with HCT-116 [1], the outcome was inactive. Besides, the outcome in the assay with MDA-MB-231 [2] was Active.

For the compound `CS(=O)(=O)[O-].c1ccc([C+](c2c[nH]c3ccccc23)c2c[nH]c3ccccc23)cc1`, in the assay with HCT-116 [1], the outcome was inactive. The “fold change (FC)” value in the assay with MDA-MB-231 [8] stood at 0.01. Also, the outcome in the assay on MDA-MB-231 [2] was Active.

For `Fc1ccc([C+](c2c[nH]c3ccccc23)c2c[nH]c3ccccc23)cc1`, the outcome in the assay with HCT-116 [1] and with MDA-MB-231 [2] was Active.

As to `Cc1cccc([C+](c2c[nH]c3ccccc23)c2c[nH]c3ccccc23)c1`, the result in the assay with HCT-116 [1] was Active. The outcome with MDA-MB-231 [2] was inactive.

With `Fc1ccccc1[C+](c1c[nH]c2ccccc12)c1c[nH]c2ccccc12`, the outcome in the assay on HCT-116 [1] and in the assay on MDA-MB-231 [2] was inactive.

With `c1ccc2c([C+](c3c[nH]c4ccccc34)c3c[nH]c4ccccc34)c[nH]c2c1`, the result with HCT-116 [1] was Active. Besides, the result with MDA-MB-231 [2] was inactive.

For `COC(=O)c1ccc([C+](c2c[nH]c3ccccc23)c2c[nH]c3ccccc23)cc1`, the result with HCT-116 [1] and in the assay with MDA-MB-231 [2] was Active.

Turning to `CCCCCn1cc([C+](c2ccc(C(F)(F)F)cc2)c2c[nH]c3ccccc23)c2ccccc21`, the result in the assay on HCT-116 [1] and in the assay on MDA-MB-231 [2] was inactive.

In the case of `O=C(O)c1ccc([C+](c2c[nH]c3ccccc23)c2c[nH]c3ccccc23)cc1`, the outcome in the assay on HCT-116 [1] was Active. For the same compound, the result in the assay with MDA-MB-231 [2] was inactive.

`Oc1ccc([C+](c2c[nH]c3ccccc23)c2c[nH]c3ccccc23)cc1`: the outcome in the assay with HCT-116 [1] was inactive. For the same compound, in the assay with MDA-MB-231 [2], the outcome was Active.

In the case of `Oc1ccccc1[C+](c1c[nH]c2ccccc12)c1c[nH]c2ccccc12`, the outcome in the assay on HCT-116 [1] and in the assay with MDA-MB-231 [2] was inactive.

In the case of `c1coc([C+](c2c[nH]c3ccccc23)c2c[nH]c3ccccc23)c1`, the result in the assay with HCT-116 [1] was Active. Also, the outcome with MDA-MB-231 [2] was inactive.

As for `COc1ccc([C+](c2c[nH]c3ccccc23)c2c[nH]c3ccccc23)cc1`, the outcome with HCT-116 [1] and with MDA-MB-231 [2] was inactive.

As for `CCc1ccc([C+](c2c[nH]c3ccccc23)c2c[nH]c3ccccc23)cc1`, the result in the assay with HCT-116 [1] and in the assay with MDA-MB-231 [2] was inactive.
